ChEMBL document CHEMBL1926518, “Synthesis of macrolones with central piperazine ring in the linker and its influence on antibacterial activity” (2011)
≈ marks a conversion by molar mass, not a printed value.

Tests used:
Format in all cases: functional
Streptococcus pyogenes [1] = experiment: Antibacterial activity against efflux-mediated macrolide-resistant Streptococcus pyogenes 3 Finland by broth microdilution technique
Outline: (§1)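 MICs were determined by CLSI broth microdilution, with double dilutions of compound. In the streptococcal medium, 5% horse serum replaced lysed blood. Streptococci were grown on Columbia agar with 5% sheep blood before testing. Results are given in µg/mL.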

Streptococcus pneumoniae [2] = experiment: Antibacterial activity against efflux-mediated macrolide-resistant Streptococcus pneumoniae Ci137 by broth microdilution technique; outline: as §1
Streptococcus pyogenes [3] = experiment: Antibacterial activity against constitutive macrolide, licosamide and streptogramin-resistant Streptococcus pyogenes 166 GR-Micro by broth microdilution technique; outline: as §1
Streptococcus pneumoniae [4] = experiment: Antibacterial activity against erythromycin-sensitive Streptococcus pneumoniae SP030 by broth microdilution technique
Outline: (§2)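 Streptococcal MICs by CLSI broth microdilution with doubling dilutions, but with 5% horse serum in the medium in place of lysed blood. Before testing, strains were grown on Columbia agar with 5% sheep blood. Values reported in µg/mL.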

Staphylococcus aureus [5] = experiment: Antibacterial activity against erythromycin-sensitive Staphylococcus aureus ATCC 13709 by broth microdilution technique
Outline: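 MIC by broth microdilution per CLSI guidelines with doubling dilutions of compounds. Before testing, staphylococci were grown on Mueller–Hinton agar. Values reported in µg/mL.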

Haemophilus influenzae = experiment: Antibacterial activity against Haemophilus influenzae ATCC 49247 by broth microdilution technique
Outline: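 MIC by broth microdilution per CLSI guidelines with doubling dilutions of compounds. Before testing, organisms were grown on Mueller-Hinton chocolate agar. Values reported in µg/mL.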

Staphylococcus aureus [6] = experiment: Antibacterial activity against efflux-mediated macrolide-resistant Staphylococcus aureus PK1 by broth microdilution technique
Outline: (§3)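 MICs were determined by CLSI broth microdilution, with double dilutions of compound. Staphylococci were grown on Mueller–Hinton agar before testing. Results are given in µg/mL.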

Streptococcus pneumoniae [7] = experiment: Antibacterial activity against inducible macrolide-resistant, constitutive licosamide and streptogramin-resistant Streptococcus pneumoniae 134 GR-Micro by broth microdilution technique; outline: as §1
Streptococcus pyogenes [8] = experiment: Antibacterial activity against inducible macrolide, licosamide and streptogramin-resistant Streptococcus pyogenes Finland 11 by broth microdilution technique; outline: as §1
Streptococcus pneumoniae [9] = experiment: Antibacterial activity against constitutive macrolide, licosamide and streptogramin-resistant Streptococcus pneumoniae 58 Spain by broth microdilution technique; outline: as §1
Streptococcus pyogenes [10] = experiment: Antibacterial activity against erythromycin-sensitive Streptococcus pyogenes 3565 by broth microdilution technique; outline: as §2
Staphylococcus aureus [11] = experiment: Antibacterial activity against constitutive macrolide, licosamide and streptogramin-resistant Staphylococcus aureus PK2 by broth microdilution technique; outline: as §3
Moraxella catarrhalis = experiment: Antibacterial activity against Moraxella catarrhalis ATCC 23246 by broth microdilution technique
Outline: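 MIC by broth microdilution per CLSI guidelines with doubling dilutions of compounds. Before testing, organisms were grown on Columbia agar with 5% sheep blood. Values reported in µg/mL.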

Staphylococcus aureus [12] = experiment: Antibacterial activity against inducible macrolide, licosamide and streptogramin-resistant Staphylococcus aureus 90256/97 by broth microdilution technique; outline: as §3

CC[C@H]1OC(=O)[C@H](C)[C@@H](O[C@H]2C[C@@](C)(OC)[C@@H](O)[C@H](C)O2)[C@H](C)[C@@H](O[C@@H]2O[C@H](C)C[C@H](N(C)C)[C@H]2O)[C@](C)(O)C[C@@H](C)CN(C)[C@H](C)[C@@H](O)[C@]1(C)O [AZITHROMYCIN]
MIC (Streptococcus pyogenes [1]): 8 µg/mL (≈ 10.7 µM)
MIC (Streptococcus pneumoniae [2]): 8 µg/mL (≈ 10.7 µM)
MIC (Streptococcus pyogenes [3]): > 64 µg/mL
MIC (Streptococcus pneumoniae [4]): ≤ 0.125 µg/mL
MIC (Staphylococcus aureus [5]): 0.5 µg/mL (≈ 0.668 µM)
MIC (Haemophilus influenzae): 1 µg/mL (≈ 1.34 µM)
MIC (Staphylococcus aureus [6]): > 64 µg/mL
MIC (Streptococcus pneumoniae [7]): > 64 µg/mL
MIC (Streptococcus pyogenes [8]): 16 µg/mL (≈ 21.4 µM)
MIC (Streptococcus pneumoniae [9]): > 64 µg/mL
MIC (Streptococcus pyogenes [10]): ≤ 0.125 µg/mL
MIC (Staphylococcus aureus [11]): > 64 µg/mL
MIC (Moraxella catarrhalis): ≤ 0.125 µg/mL
MIC (Staphylococcus aureus [12]): > 64 µg/mL

CC[C@H]1OC(=O)[C@H](C)[C@@H](O[C@H]2C[C@@](C)(OC)[C@@H](O)[C@H](C)O2)[C@H](C)[C@@H](O[C@@H]2O[C@H](C)C[C@H](N(C)C)[C@H]2O)[C@](C)(OC)C[C@@H](C)C(=O)[C@H](C)[C@@H](O)[C@]1(C)O [CLARITHROMYCIN]
MIC (Streptococcus pyogenes [1]): 4 µg/mL (≈ 5.35 µM)
MIC (Streptococcus pneumoniae [2]): 4 µg/mL (≈ 5.35 µM)
MIC (Streptococcus pyogenes [3]): > 64 µg/mL
MIC (Streptococcus pneumoniae [4]): ≤ 0.125 µg/mL
MIC (Staphylococcus aureus [5]): 0.25 µg/mL (≈ 0.334 µM)
MIC (Haemophilus influenzae): 8 µg/mL (≈ 10.7 µM)
MIC (Staphylococcus aureus [6]): 32 µg/mL (≈ 42.8 µM)
MIC (Streptococcus pneumoniae [7]): > 64 µg/mL
MIC (Streptococcus pyogenes [8]): 1 µg/mL (≈ 1.34 µM)
MIC (Streptococcus pneumoniae [9]): > 64 µg/mL
MIC (Streptococcus pyogenes [10]): ≤ 0.125 µg/mL
MIC (Staphylococcus aureus [11]): > 64 µg/mL
MIC (Moraxella catarrhalis): ≤ 0.125 µg/mL
MIC (Staphylococcus aureus [12]): > 64 µg/mL

CCOC(=O)c1cn(C2CC2)c2ccc(C#CCN3CCN(CCC(=O)O[C@H]4[C@H](C)O[C@@H](O[C@H]5[C@H](C)[C@@H](O[C@@H]6O[C@H](C)C[C@H](N(C)C)[C@H]6O)[C@](C)(O)C[C@@H](C)CN(C)[C@H](C)[C@@H](OC)[C@](C)(O)[C@@H](CC)OC(=O)[C@@H]5C)C[C@@]4(C)OC)CC3)cc2c1=O
MIC (Streptococcus pyogenes [1]): 0.5 µg/mL (≈ 0.418 µM)
MIC (Streptococcus pneumoniae [2]): ≤ 0.125 µg/mL
MIC (Streptococcus pyogenes [3]): 32 µg/mL (≈ 26.7 µM)
MIC (Streptococcus pneumoniae [4]): ≤ 0.125 µg/mL
MIC (Staphylococcus aureus [5]): 4 µg/mL (≈ 3.34 µM)
MIC (Haemophilus influenzae): 16 µg/mL (≈ 13.4 µM)
MIC (Staphylococcus aureus [6]): 64 µg/mL (≈ 53.5 µM)
MIC (Streptococcus pneumoniae [7]): 0.25 µg/mL (≈ 0.209 µM)
MIC (Streptococcus pyogenes [8]): ≤ 0.125 µg/mL
MIC (Streptococcus pneumoniae [9]): 0.5 µg/mL (≈ 0.418 µM)
MIC (Streptococcus pyogenes [10]): ≤ 0.125 µg/mL
MIC (Staphylococcus aureus [11]): > 64 µg/mL
MIC (Moraxella catarrhalis): 4 µg/mL (≈ 3.34 µM)
MIC (Staphylococcus aureus [12]): > 64 µg/mL

CCOC(=O)c1cn(C2CC2)c2ccc(C#CCN3CCN(CCC(=O)O[C@H]4[C@H](C)O[C@@H](O[C@H]5[C@H](C)[C@@H](O[C@@H]6O[C@H](C)C[C@H](N(C)C)[C@H]6O)[C@](C)(OC)C[C@@H](C)C(=O)[C@H](C)[C@@H](O)[C@](C)(O)[C@@H](CC)OC(=O)[C@@H]5C)C[C@@]4(C)OC)CC3)cc2c1=O
MIC (Streptococcus pyogenes [1]): ≤ 0.125 µg/mL
MIC (Streptococcus pneumoniae [2]): ≤ 0.125 µg/mL
MIC (Streptococcus pyogenes [3]): 16 µg/mL (≈ 13.5 µM)
MIC (Streptococcus pneumoniae [4]): ≤ 0.125 µg/mL
MIC (Staphylococcus aureus [5]): 4 µg/mL (≈ 3.39 µM)
MIC (Haemophilus influenzae): > 64 µg/mL
MIC (Staphylococcus aureus [6]): > 64 µg/mL
MIC (Streptococcus pneumoniae [7]): 4 µg/mL (≈ 3.39 µM)
MIC (Streptococcus pyogenes [8]): 0.5 µg/mL (≈ 0.423 µM)
MIC (Streptococcus pneumoniae [9]): 4 µg/mL (≈ 3.39 µM)
MIC (Streptococcus pyogenes [10]): ≤ 0.125 µg/mL
MIC (Staphylococcus aureus [11]): > 64 µg/mL
MIC (Moraxella catarrhalis): 4 µg/mL (≈ 3.39 µM)
MIC (Staphylococcus aureus [12]): > 64 µg/mL

CCOC(=O)c1cn(CC)c2ccc(C#CCN3CCN(CCC(=O)O[C@H]4[C@H](C)O[C@@H](O[C@H]5[C@H](C)[C@@H](O[C@@H]6O[C@H](C)C[C@H](N(C)C)[C@H]6O)[C@](C)(O)C[C@@H](C)CN(C)[C@H](C)[C@@H](OC)[C@](C)(O)[C@@H](CC)OC(=O)[C@@H]5C)C[C@@]4(C)OC)CC3)cc2c1=O
MIC (Streptococcus pyogenes [1]): 1 µg/mL (≈ 0.844 µM)
MIC (Streptococcus pneumoniae [2]): ≤ 0.125 µg/mL
MIC (Streptococcus pyogenes [3]): 32 µg/mL (≈ 27 µM)
MIC (Streptococcus pneumoniae [4]): ≤ 0.125 µg/mL
MIC (Staphylococcus aureus [5]): 4 µg/mL (≈ 3.38 µM)
MIC (Haemophilus influenzae): 32 µg/mL (≈ 27 µM)
MIC (Staphylococcus aureus [6]): > 64 µg/mL
MIC (Streptococcus pneumoniae [7]): 0.5 µg/mL (≈ 0.422 µM)
MIC (Streptococcus pyogenes [8]): 0.25 µg/mL (≈ 0.211 µM)
MIC (Streptococcus pneumoniae [9]): 1 µg/mL (≈ 0.844 µM)
MIC (Streptococcus pyogenes [10]): ≤ 0.125 µg/mL
MIC (Staphylococcus aureus [11]): > 64 µg/mL
MIC (Moraxella catarrhalis): 8 µg/mL (≈ 6.75 µM)
MIC (Staphylococcus aureus [12]): > 64 µg/mL

CCOC(=O)c1cn(CC)c2ccc(C#CCN3CCN(CCC(=O)O[C@H]4[C@H](C)O[C@@H](O[C@H]5[C@H](C)[C@@H](O[C@@H]6O[C@H](C)C[C@H](N(C)C)[C@H]6O)[C@](C)(O)C[C@@H](C)CN(C)[C@H](C)[C@@H](O)[C@](C)(O)[C@@H](CC)OC(=O)[C@@H]5C)C[C@@]4(C)OC)CC3)cc2c1=O
MIC (Streptococcus pyogenes [1]): ≤ 0.125 µg/mL
MIC (Streptococcus pneumoniae [2]): ≤ 0.125 µg/mL
MIC (Streptococcus pyogenes [3]): 32 µg/mL (≈ 27.3 µM)
MIC (Streptococcus pneumoniae [4]): ≤ 0.125 µg/mL
MIC (Staphylococcus aureus [5]): 1 µg/mL (≈ 0.854 µM)
MIC (Haemophilus influenzae): 4 µg/mL (≈ 3.42 µM)
MIC (Staphylococcus aureus [6]): 16 µg/mL (≈ 13.7 µM)
MIC (Streptococcus pneumoniae [7]): ≤ 0.125 µg/mL
MIC (Streptococcus pyogenes [8]): ≤ 0.125 µg/mL
MIC (Streptococcus pneumoniae [9]): ≤ 0.125 µg/mL
MIC (Streptococcus pyogenes [10]): ≤ 0.125 µg/mL
MIC (Staphylococcus aureus [11]): > 64 µg/mL
MIC (Moraxella catarrhalis): 1 µg/mL (≈ 0.854 µM)
MIC (Staphylococcus aureus [12]): > 64 µg/mL

CCOC(=O)c1cn(CC)c2ccc(CCCN3CCN(CCC(=O)O[C@H]4[C@H](C)O[C@@H](O[C@H]5[C@H](C)[C@@H](O[C@@H]6O[C@H](C)C[C@H](N(C)C)[C@H]6O)[C@](C)(OC)C[C@@H](C)C(=O)[C@H](C)[C@@H](O)[C@](C)(O)[C@@H](CC)OC(=O)[C@@H]5C)C[C@@]4(C)OC)CC3)cc2c1=O
MIC (Streptococcus pyogenes [1]): ≤ 0.125 µg/mL
MIC (Streptococcus pneumoniae [2]): ≤ 0.125 µg/mL
MIC (Streptococcus pyogenes [3]): 16 µg/mL (≈ 13.6 µM)
MIC (Streptococcus pneumoniae [4]): ≤ 0.125 µg/mL
MIC (Staphylococcus aureus [5]): 4 µg/mL (≈ 3.41 µM)
MIC (Haemophilus influenzae): > 64 µg/mL
MIC (Staphylococcus aureus [6]): > 64 µg/mL
MIC (Streptococcus pneumoniae [7]): 16 µg/mL (≈ 13.6 µM)
MIC (Streptococcus pyogenes [8]): 0.25 µg/mL (≈ 0.213 µM)
MIC (Streptococcus pneumoniae [9]): 8 µg/mL (≈ 6.82 µM)
MIC (Streptococcus pyogenes [10]): ≤ 0.125 µg/mL
MIC (Staphylococcus aureus [11]): > 64 µg/mL
MIC (Moraxella catarrhalis): 4 µg/mL (≈ 3.41 µM)
MIC (Staphylococcus aureus [12]): > 64 µg/mL
